ChEMBL document CHEMBL1687841, “Molecular analysis of antimicrobial resistance mechanisms in Neisseria gonorrhoeae isolates from Ontario, Canada” (2011)
Values after ≈ are worked out from the molar mass of the structure shown.

Assays:
Neisseria gonorrhoeae [1] = assay: microbe, parasite or virus in culture; conditions: 24 h
Neisseria gonorrhoeae [2] = assay: Antimicrobial activity against Neisseria gonorrhoeae clinical isolates harboring porB G120K, A121D mutant gene, PBP1 L421P mutant gene, PBP2 XXXIV pattern, deletion of nucleotide A from […] promoter, MAST 225 after 24 hrs by agar dilution method; format: functional
How it was run: (§1)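 Ontario clinical isolates grown on GC agar plus 1% defined growth supplement, 37°C, 5% CO2, 20 to 24 h, subcultured twice before testing. MICs by agar dilution per CLSI guidelines. QC strains: ATCC 49226 and 2008 WHO panel strains F, G, K, L, N, O, P. Genotypes deduced by PCR and sequencing of ponA, penA, porB, mtrR and its promoter.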

Neisseria gonorrhoeae [3] = assay: Antimicrobial activity against Neisseria gonorrhoeae clinical isolates harboring PBP2 XXXV pattern, deletion of nucleotide A from […] promoter, MAST 546 after 24 hrs by agar dilution method; format: functional
How it was run: as §1

Neisseria gonorrhoeae [4] = assay: Antimicrobial activity against Neisseria gonorrhoeae clinical isolates after 24 hrs by agar dilution method; format: functional
Neisseria gonorrhoeae [5] = assay: Antimicrobial activity against Neisseria gonorrhoeae clinical isolates harboring porB G120K, A121D mutant gene, PBP2 XXXVIII pattern, deletion of nucleotide A from […] promoter, MAST 3158 after 24 hrs by agar dilution method; format: functional
How it was run: as §1

Neisseria gonorrhoeae [6] = assay: Antimicrobial activity against Neisseria gonorrhoeae clinical isolates harboring porB G120K, A121D mutant gene, PBP1 L421P mutant gene, PBP2 XXXVIII pattern, deletion of nucleotide A from […] promoter, MAST 3570 after 24 hrs by agar dilution method; format: functional
How it was run: as §1

Neisseria gonorrhoeae [7] = assay: Antimicrobial activity against Neisseria gonorrhoeae clinical isolates harboring porB G120K, A121D mutant gene, PBP1 L421P mutant gene, PBP2 XXXVIII pattern, deletion of nucleotide A from […] promoter, MAST 3563 after 24 hrs by agar dilution method; format: functional
How it was run: as §1

Neisseria gonorrhoeae [8] = assay: Antimicrobial activity against Neisseria gonorrhoeae clinical isolates harboring porB G120K, A121D mutant gene, PBP2 XXXVI pattern, deletion of nucleotide A from […] promoter, MAST 3596 after 24 hrs by agar dilution method; format: functional
How it was run: as §1

Neisseria gonorrhoeae [9] = assay: Antimicrobial activity against Neisseria gonorrhoeae clinical isolates assessed as percent susceptible isolates after 24 hrs by agar dilution method; format: functional
Neisseria gonorrhoeae [10] = assay: Antimicrobial activity against Neisseria gonorrhoeae clinical isolates harboring PBP2 XXXIV pattern, MAST 51 after 24 hrs by agar dilution method; format: functional
How it was run: as §1

Neisseria gonorrhoeae [11] = assay: Antimicrobial activity against Neisseria gonorrhoeae clinical isolates harboring PBP2 XXXVIII pattern, deletion of nucleotide A from […] promoter, MAST 3553 after 24 hrs by agar dilution method; format: functional
How it was run: as §1

Neisseria gonorrhoeae [12] = assay: Antimicrobial activity against Neisseria gonorrhoeae clinical isolates harboring porB A121S mutant gene, PBP1 L421P mutant gene, PBP2 XXXVIII pattern, deletion of nucleotide A from […] promoter, MAST 3116 after 24 hrs by agar dilution method; format: functional
How it was run: as §1

Neisseria gonorrhoeae [13] = assay: Antimicrobial activity against Neisseria gonorrhoeae clinical isolates assessed as percent resistant isolates after 24 hrs by agar dilution method; format: functional
Neisseria gonorrhoeae [14] = assay: Antimicrobial activity against Neisseria gonorrhoeae clinical isolates harboring PBP1 L421P mutant gene, PBP2 XXXVII pattern, deletion of nucleotide A from […] promoter, MtrR G45D mutant MAST 299 after 24 hrs by agar dilution method; format: functional
How it was run: as §1

Neisseria gonorrhoeae [15] = assay: Antimicrobial activity against Neisseria gonorrhoeae clinical isolates harboring porB G120K, A121D mutant gene, PBP1 L421P mutant gene, PBP2 XXXVIII pattern, deletion of nucleotide A from […] promoter, MAST 3158 after 24 hrs by agar dilution method; format: functional
How it was run: as §1

Neisseria gonorrhoeae [16] = assay: Antimicrobial activity against Neisseria gonorrhoeae clinical isolates harboring porB G120K, A121D mutant gene, PBP1 L421P mutant gene, PBP2 XXXVIII pattern, insertion of nucleotide T from […] promoter, MAST 3158 after 24 hrs by agar dilution method; format: functional
How it was run: as §1

With `CC[C@H]1OC(=O)[C@H](C)[C@@H](O[C@H]2C[C@@](C)(OC)[C@@H](O)[C@H](C)O2)[C@H](C)[C@@H](O[C@@H]2O[C@H](C)C[C@H](N(C)C)[C@H]2O)[C@](C)(O)C[C@@H](C)CN(C)[C@H](C)[C@@H](O)[C@]1(C)O` [AZITHROMYCIN] the MIC (Neisseria gonorrhoeae [1]) was 0.25 µg/mL (≈ 0.334 µM).
For `C=CC1=C(C(=O)O)N2C(=O)[C@@H](NC(=O)/C(=N\OCC(=O)O)c3csc(N)n3)[C@H]2SC1` [CEFIXIME], the MIC (Neisseria gonorrhoeae [2]) was 0.25 µg/mL (≈ 0.551 µM), the MIC (Neisseria gonorrhoeae [3]) was 0.125 µg/mL (≈ 0.276 µM) and the MIC50 (Neisseria gonorrhoeae [4]) was no more than 0.03 µg/mL. It also gave an MIC90 (Neisseria gonorrhoeae [4]) of no more than 0.03 µg/mL, an MIC (Neisseria gonorrhoeae [5]) of 0.25 µg/mL (≈ 0.551 µM) and an MIC (Neisseria gonorrhoeae [6]) of 0.125 µg/mL (≈ 0.276 µM). For the same molecule, the MIC (Neisseria gonorrhoeae [7]) was 0.125 µg/mL (≈ 0.276 µM), the MIC (Neisseria gonorrhoeae [8]) was 0.125 µg/mL (≈ 0.276 µM) and the Activity (Neisseria gonorrhoeae [9]) was 100%. The MIC (Neisseria gonorrhoeae [10]) was 0.125 µg/mL (≈ 0.276 µM), the MIC (Neisseria gonorrhoeae [11]) was 0.125 µg/mL (≈ 0.276 µM) and the MIC (Neisseria gonorrhoeae [12]) was 0.125 µg/mL (≈ 0.276 µM). The Activity (Neisseria gonorrhoeae [13]) was 0%, the MIC (Neisseria gonorrhoeae [14]) was 0.25 µg/mL (≈ 0.551 µM) and the MIC (Neisseria gonorrhoeae [15]) was 0.125 µg/mL (≈ 0.276 µM). It also gave an MIC (Neisseria gonorrhoeae [16]) of 0.125 µg/mL (≈ 0.276 µM).
Work on `CO/N=C(\C(=O)N[C@@H]1C(=O)N2C(C(=O)O)=C(CSc3nc(=O)c(O)nn3C)CS[C@H]12)c1csc(N)n1` [CEFTRIAXONE] yielded an MIC (Neisseria gonorrhoeae [2]) of 0.125 µg/mL (≈ 0.225 µM), an MIC (Neisseria gonorrhoeae [3]) of 0.125 µg/mL (≈ 0.225 µM) and an MIC50 (Neisseria gonorrhoeae [4]) of no more than 0.03 µg/mL. It also gave an MIC90 (Neisseria gonorrhoeae [4]) of no more than 0.06 µg/mL, an MIC (Neisseria gonorrhoeae [5]) of 0.125 µg/mL (≈ 0.225 µM) and an MIC (Neisseria gonorrhoeae [6]) of 0.063 µg/mL (≈ 0.114 µM). For the same molecule, the MIC (Neisseria gonorrhoeae [7]) was 0.063 µg/mL (≈ 0.114 µM), the MIC (Neisseria gonorrhoeae [8]) was 0.125 µg/mL (≈ 0.225 µM) and the Activity (Neisseria gonorrhoeae [9]) was 100%. For the same molecule, the MIC (Neisseria gonorrhoeae [10]) was 0.063 µg/mL (≈ 0.114 µM), the MIC (Neisseria gonorrhoeae [11]) was 0.032 µg/mL (≈ 0.0577 µM) and the MIC (Neisseria gonorrhoeae [12]) was 0.063 µg/mL (≈ 0.114 µM). The Activity (Neisseria gonorrhoeae [13]) was 0%, the MIC (Neisseria gonorrhoeae [14]) was 0.125 µg/mL (≈ 0.225 µM) and the MIC (Neisseria gonorrhoeae [15]) was 0.063 µg/mL (≈ 0.114 µM). It also gave an MIC (Neisseria gonorrhoeae [16]) of 0.063 µg/mL (≈ 0.114 µM).
For `CC[C@H]1OC(=O)[C@H](C)[C@@H](O[C@H]2C[C@@](C)(OC)[C@@H](O)[C@H](C)O2)[C@H](C)[C@@H](O[C@@H]2O[C@H](C)C[C@H](N(C)C)[C@H]2O)[C@](C)(O)C[C@@H](C)C(=O)[C@H](C)[C@@H](O)[C@]1(C)O` [ERYTHROMYCIN], the MIC (Neisseria gonorrhoeae [4]) was no more than 1 µg/mL, the MIC50 (Neisseria gonorrhoeae [4]) was no more than 1 µg/mL and the MIC90 (Neisseria gonorrhoeae [4]) was 2 µg/mL (≈ 2.73 µM). For the same molecule, the Activity (Neisseria gonorrhoeae [9]) was 77.2% and the Activity (Neisseria gonorrhoeae [13]) was 22.8%.
For `CC1(C)S[C@@H]2[C@H](NC(=O)Cc3ccccc3)C(=O)N2[C@H]1C(=O)O` [PENICILLIN G], the MIC (Neisseria gonorrhoeae [2]) was 2 µg/mL (≈ 5.98 µM), the MIC (Neisseria gonorrhoeae [3]) was 1 µg/mL (≈ 2.99 µM) and the MIC50 (Neisseria gonorrhoeae [4]) was 0.25 µg/mL (≈ 0.748 µM). For the same molecule, the MIC90 (Neisseria gonorrhoeae [4]) was 2 µg/mL (≈ 5.98 µM), the MIC (Neisseria gonorrhoeae [5]) was 1 µg/mL (≈ 2.99 µM) and the MIC (Neisseria gonorrhoeae [6]) was 2 µg/mL (≈ 5.98 µM). For the same molecule, the MIC (Neisseria gonorrhoeae [7]) was 1 µg/mL (≈ 2.99 µM), the MIC (Neisseria gonorrhoeae [8]) was 0.5 µg/mL (≈ 1.5 µM) and the Activity (Neisseria gonorrhoeae [9]) was 10.7%. For the same molecule, the MIC (Neisseria gonorrhoeae [10]) was 1 µg/mL (≈ 2.99 µM), the MIC (Neisseria gonorrhoeae [11]) was 0.5 µg/mL (≈ 1.5 µM) and the MIC (Neisseria gonorrhoeae [12]) was 2 µg/mL (≈ 5.98 µM). For the same molecule, the Activity (Neisseria gonorrhoeae [13]) was 12.1%, the MIC (Neisseria gonorrhoeae [14]) was 2 µg/mL (≈ 5.98 µM) and the MIC (Neisseria gonorrhoeae [15]) was 1 µg/mL (≈ 2.99 µM). It also gave an MIC (Neisseria gonorrhoeae [16]) of 1 µg/mL (≈ 2.99 µM).
`CN[C@@H]1[C@H](O)[C@H](NC)[C@H]2O[C@@]3(O)C(=O)C[C@@H](C)O[C@H]3O[C@@H]2[C@H]1O` [SPECTINOMYCIN] gave an MIC50 (Neisseria gonorrhoeae [4]) of no more than 32 µg/mL, an MIC90 (Neisseria gonorrhoeae [4]) of no more than 32 µg/mL and an Activity (Neisseria gonorrhoeae [9]) of 100%. For the same molecule, the Activity (Neisseria gonorrhoeae [13]) was 0%.
Molecule `CN(C)[C@@H]1C(O)=C(C(N)=O)C(=O)[C@@]2(O)C(O)=C3C(=O)c4c(O)cccc4[C@@](C)(O)[C@H]3C[C@@H]12` [TETRACYCLINE] has an MIC50 (Neisseria gonorrhoeae [4]) of 0.5 µg/mL (≈ 1.13 µM), an MIC90 (Neisseria gonorrhoeae [4]) of 2 µg/mL (≈ 4.5 µM) and an Activity (Neisseria gonorrhoeae [9]) of 27.5%. It also gave an Activity (Neisseria gonorrhoeae [13]) of 25.5%.
